# Assay results from ChEMBL document CHEMBL1158443, “Discovery of novel lipophilic inhibitors of OXA-10 enzyme (class D beta-lactamase) by screening amino analogs and homologs of citrate and isocitrate” (Bioorg Med Chem Lett, 2009).
# Key:
# [1] = target: Beta-lactamase (Bacillus licheniformis) (UniProt P00808); assay: Inhibition of Bacillus licheniformis BS3 beta-lactamase assessed as residual activity at 100 uM at pH 5 using acetate buffer by spectrophotometry; values are per cent of control
# [2] = system: Bacillus cereus; assay: Inhibition of Bacillus cereus BC2 beta-lactamase assessed as residual activity at 100 uM at pH 5 using acetate buffer by spectrophotometry; values are per cent of control
# [3] = target: Beta-lactamase (Bacillus licheniformis) (UniProt P00808); assay: Inhibition of Bacillus licheniformis BS3 beta-lactamase assessed as residual activity at 100 uM at pH 7 using phosphate buffer by spectrophotometry; values are per cent of control
# [4] = target: T1, Imipenem-hydrolyzing beta-lactamase (Enterobacter cloacae) (UniProt P52663); assay: Inhibition of Enterobacter cloacae NMCA beta-lactamase assessed as residual activity at 100 uM at pH 5 using acetate buffer by spectrophotometry; values are per cent of control
# T1 sequence (whole entry): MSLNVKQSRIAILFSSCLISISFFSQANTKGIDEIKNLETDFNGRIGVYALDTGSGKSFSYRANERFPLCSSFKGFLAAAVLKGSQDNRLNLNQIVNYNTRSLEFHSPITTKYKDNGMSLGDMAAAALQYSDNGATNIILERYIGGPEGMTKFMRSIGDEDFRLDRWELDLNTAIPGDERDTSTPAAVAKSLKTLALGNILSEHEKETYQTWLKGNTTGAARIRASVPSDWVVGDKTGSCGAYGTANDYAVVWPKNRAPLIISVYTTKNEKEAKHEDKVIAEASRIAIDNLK
# [5] = target: Beta-lactamase OXA-10 (Pseudomonas aeruginosa) (UniProt P14489); assay: Inhibition of Pseudomonas aeruginosa OXA10 beta-lactamase assessed as residual activity at 100 uM at pH 5 using acetate buffer by spectrophotometry; values are per cent of control
# [6] = system: Bacillus cereus; assay: Inhibition of Bacillus cereus BC2 beta-lactamase assessed as residual activity at 100 uM at pH 7 using HEPES buffer by spectrophotometry; values are per cent of control
# [7] = Inhibition of TEM1 beta-lactamase assessed as residual activity at 100 uM at pH 5 using acetate buffer by spectrophotometry; values are per cent of control
# [8] = Inhibition of TEM1 beta-lactamase assessed as residual activity at 100 uM at pH 7 using phosphate buffer by spectrophotometry; values are per cent of control
# [9] = target: Beta-lactamase OXA-10 (Pseudomonas aeruginosa) (UniProt P14489); assay: Inhibition of Pseudomonas aeruginosa OXA10 beta-lactamase assessed as residual activity at 100 uM at pH 7 using phosphate buffer by spectrophotometry; values are per cent of control
# [10] = target: Beta-lactamase (Enterobacter cloacae) (UniProt P05364); assay: Inhibition of Enterobacter cloacae P99 beta-lactamase assessed as residual activity at 100 uM at pH 7 using phosphate buffer by spectrophotometry; values are per cent of control
# Sequence of Beta-lactamase (Enterobacter cloacae) (P05364 21-381 limits assumed): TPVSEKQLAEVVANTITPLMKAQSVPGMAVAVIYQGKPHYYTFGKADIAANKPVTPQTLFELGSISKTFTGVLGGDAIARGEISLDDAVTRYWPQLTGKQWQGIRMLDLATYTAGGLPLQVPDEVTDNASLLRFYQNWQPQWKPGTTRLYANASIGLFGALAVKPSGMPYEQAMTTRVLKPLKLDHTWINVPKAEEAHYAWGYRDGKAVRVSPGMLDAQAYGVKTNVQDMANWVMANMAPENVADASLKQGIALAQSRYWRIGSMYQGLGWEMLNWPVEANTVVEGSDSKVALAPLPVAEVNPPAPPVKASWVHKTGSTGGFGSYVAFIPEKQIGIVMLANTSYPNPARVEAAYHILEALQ
# [11] = target: Beta-lactamase (Enterobacter cloacae) (UniProt P05364); assay: Inhibition of Enterobacter cloacae P99 beta-lactamase assessed as residual activity at 100 uM at pH 5 using acetate buffer by spectrophotometry; values are per cent of control
# [12] = target: T1, Imipenem-hydrolyzing beta-lactamase (Enterobacter cloacae); assay: Inhibition of Enterobacter cloacae NMCA beta-lactamase assessed as residual activity at 100 uM at pH 7 using phosphate buffer by spectrophotometry; values are per cent of control
# [13] = target: Beta-lactamase VIM-4 (Pseudomonas aeruginosa) (UniProt Q8KRJ3); assay: Inhibition of Pseudomonas aeruginosa VIM4 beta-lactamase assessed as residual activity at 100 uM at pH 7 using HEPES buffer by spectrophotometry; values are per cent of control
# [14] = target: T2, Beta-lactamase OXA-10 (Pseudomonas aeruginosa, UniProt P14489); assay: Competitive inhibition of Pseudomonas aeruginosa OXA10 beta-lactamase at pH 7
# In short: (§1)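 Ki came from plotting v0/vi against inhibitor concentration. v0/vi is the ratio of nitrocefin hydrolysis rates without and with inhibitor, monitored spectrophotometrically at 482 nm. Enzyme (1-100 nM) was preincubated with inhibitor for 30 min at 37 °C in the buffer for the stated pH.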
# [15] = target: Beta-lactamase (Bacillus licheniformis, UniProt P00808); assay: Inhibition of Bacillus licheniformis BS3 beta-lactamase at pH 5
# Sequence of Beta-lactamase (P00808 whole entry): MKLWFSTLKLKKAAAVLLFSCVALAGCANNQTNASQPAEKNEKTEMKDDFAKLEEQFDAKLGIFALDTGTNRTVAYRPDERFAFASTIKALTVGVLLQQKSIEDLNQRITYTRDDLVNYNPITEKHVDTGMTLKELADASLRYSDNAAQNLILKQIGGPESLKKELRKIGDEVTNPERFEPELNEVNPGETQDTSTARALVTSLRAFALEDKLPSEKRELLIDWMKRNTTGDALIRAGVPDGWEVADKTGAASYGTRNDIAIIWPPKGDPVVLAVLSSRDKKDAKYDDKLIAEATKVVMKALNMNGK
# [16] = target: T2, Beta-lactamase OXA-10; assay: Inactivation of Pseudomonas aeruginosa OXA10 beta-lactamase at pH 7
# [17] = Ratio of Kcat to Km for TEM1 beta-lactamase
# [18] = system: Bacillus cereus; assay: Activity of Bacillus cereus BC2 beta-lactamase
# [19] = target: T1, Imipenem-hydrolyzing beta-lactamase (Enterobacter cloacae); assay: Ratio of Kcat to Km for Enterobacter cloacae NMCA beta-lactamase
# [20] = Activity of TEM1 beta-lactamase
# [21] = system: Bacillus cereus; assay: Ratio of Kcat to Km for Bacillus cereus BC2 beta-lactamase
# [22] = target: Beta-lactamase OXA-10 (Pseudomonas aeruginosa) (UniProt P14489); assay: Ratio of Kcat to Km for Pseudomonas aeruginosa OXA10 beta-lactamase
# [23] = target: Beta-lactamase VIM-4 (Pseudomonas aeruginosa) (UniProt Q8KRJ3); assay: Ratio of Kcat to Km for Pseudomonas aeruginosa VIM4 beta-lactamase
# [24] = system: O=C(Cc1cccs1)N[C@@H]1C(=O)N2C(C(=O)O)=C(/C=C/c3ccc([N+](=O)[O-])cc3[N+](=O)[O-])CS[C@H]12; assay: Activity of Pseudomonas aeruginosa VIM4 beta-lactamase
# [25] = Competitive inhibition of TEM1 beta-lactamase at pH 5
# In short: as §1
# [26] = substrate: O=C(Cc1cccs1)N[C@@H]1C(=O)N2C(C(=O)O)=C(/C=C/c3ccc([N+](=O)[O-])cc3[N+](=O)[O-])CS[C@H]12; assay: Activity of Pseudomonas aeruginosa OXA10 beta-lactamase
# [27] = substrate: O=C(Cc1cccs1)N[C@@H]1C(=O)N2C(C(=O)O)=C(/C=C/c3ccc([N+](=O)[O-])cc3[N+](=O)[O-])CS[C@H]12; assay: Activity of Enterobacter cloacae NMCA beta-lactamase
# Sequence of Beta-lactamase (Bacillus licheniformis) (P00808 whole entry): as above
Molecule,residual activity [2] [%],residual activity [3] [%],residual activity [8] [%],residual activity [9] [%],residual activity [10] [%],residual activity [12] [%],residual activity [13] [%],further results
COC(=O)CC(N)(CC(=O)OC)C(=O)O,100,95,99,100,100,95,100,residual activity [1]: 100%; residual activity [4]: 99%; residual activity [5]: 79%; residual activity [6]: 100%; residual activity [7]: 87%; residual activity [11]: 73%
O=C(COc1ccccc1)NC(CC(=O)OCc1ccccc1)(CC(=O)OCc1ccccc1)C(=O)OCc1ccccc1,–,–,–,10,–,–,–,Ki [14]: 20 µM
CCOC(=O)C1CC(=O)NC1C(=O)OCC (configuration not stated),100,100,100,91,100,100,94,residual activity [1]: 100%; residual activity [4]: 93%; residual activity [5]: 87%; residual activity [7]: 86%; residual activity [11]: 100%
COC(=O)C(CC(=O)OCc1ccccc1)(CC(=O)OCc1ccccc1)NC(=O)COc1ccccc1,–,–,–,10,–,–,–,–
O=C(O)CC(C(=O)O)C(O)C(=O)O (configuration not stated) [ISOCITRATE],–,–,–,–,–,–,–,Ki [15]: 2200 µM
COC(=O)CC(N)(CC(=O)OC)C(=O)OCc1ccccc1,100,–,–,100,–,–,–,–
CCOC(=O)CCC1(C(=O)OCC)CCC(=O)N1 (configuration not stated),100,85,94,97,100,100,96,residual activity [1]: 96%; residual activity [4]: 100%; residual activity [5]: 98%; residual activity [7]: 80%; residual activity [11]: 100%
COC(=O)C(N)(CC(=O)OCc1ccccc1)CC(=O)OCc1ccccc1,93,100,81,100,100,63,–,residual activity [6]: 100%
O=C(O)CC(CC(=O)O)(NC(=O)COc1ccccc1)C(=O)O,100,80,96,84,97,96,100,residual activity [1]: 70%; residual activity [4]: 85%; residual activity [5]: 82%; residual activity [7]: 100%; residual activity [11]: 100%
O=C(O)CC(O)(CC(=O)O)C(=O)O [CITRIC ACID],–,–,–,–,–,–,–,Ki [15]: 490 µM
NC(CC(=O)OCc1ccccc1)(CC(=O)OCc1ccccc1)C(=O)OCc1ccccc1,90,100,100,10,–,–,–,Ki [16]: 95 µM
COC(=O)C(N)(CC(=O)O)CC(=O)O,90,96,99,96,100,94,100,residual activity [1]: 97%; residual activity [4]: 96%; residual activity [5]: 83%; residual activity [6]: 100%; residual activity [7]: 92%; residual activity [11]: 93%
NC(C(=O)O)C(CC(=O)O)C(=O)O (configuration not stated),100,85,100,92,100,100,94,residual activity [1]: 97%; residual activity [4]: 86%; residual activity [5]: 85%; residual activity [7]: 90%; residual activity [11]: 94%
COC(=O)CC(CC(=O)OC)(NC(=O)Cc1ccccc1)C(=O)OC,–,–,–,–,–,–,–,residual activity [6]: 100%
COC(=O)C(CC(=O)O)(CC(=O)O)NC(=O)COc1ccccc1,100,96,98,100,85,66,100,residual activity [6]: 86%
CCOC(=O)CC(N)(CC(=O)OCC)C(=O)OCC,93,82,71,–,87,–,–,residual activity [6]: 92%
O=C(Cc1cccs1)N[C@@H]1C(=O)N2C(C(=O)O)=C(/C=C/c3ccc([N+](=O)[O-])cc3[N+](=O)[O-])CS[C@H]12,–,–,–,–,–,–,–,Ratio [17]: 2.5 ×10⁶ /M/s; Km [18]: 10 µM; kcat [18]: 40 s⁻¹; Ratio [19]: 3.5 ×10⁶ /M/s; Km [20]: 20 µM; kcat [20]: 50 s⁻¹; Ratio [21]: 4 ×10⁶ /M/s; Ratio [22]: 2 ×10⁷ /M/s; Ratio [23]: 4 ×10⁶ /M/s
Beta-lactamase VIM-4 (Pseudomonas aeruginosa) (from UniProt Q8KRJ3),–,–,–,–,–,–,–,Km [24]: 10 µM; kcat [24]: 40 s⁻¹
NC(CC(=O)O)(CC(=O)O)C(=O)O,–,88,95,–,81,–,100,Ki [25]: 150 µM
"Beta-lactamase OXA-10 (Pseudomonas aeruginosa), P14489 (protein) MKTFAAYVIIACLSSTALAGSITENTSWNKEFSAEAVNGVFVLCKSSSKSCATNDLARASKEYLPASTFKIPNAIIGLETGVIKNEHQVFKWDGKPRAMKQWERDLTLRGAIQVSAVPVFQQIAREVGEVRMQKYLKKFSYGNQNISGGIDKFWLEGQLRISAVNQVEFLESLYLNKLSASKENQLIVKEALVTEAAPEYLVHSKTGFSGVGTESNPGVAWWVGWVEKETEVYFFAFNMDIDNESKLPLRKSIPTKIMESEGIIGG",–,–,–,–,–,–,–,Km [26]: 20 µM; kcat [26]: 400 s⁻¹
"Imipenem-hydrolyzing beta-lactamase (Enterobacter cloacae), P52663 (protein) MSLNVKQSRIAILFSSCLISISFFSQANTKGIDEIKNLETDFNGRIGVYALDTGSGKSFSYRANERFPLCSSFKGFLAAAVLKGSQDNRLNLNQIVNYNTRSLEFHSPITTKYKDNGMSLGDMAAAALQYSDNGATNIILERYIGGPEGMTKFMRSIGDEDFRLDRWELDLNTAIPGDERDTSTPAAVAKSLKTLALGNILSEHEKETYQTWLKGNTTGAARIRASVPSDWVVGDKTGSCGAYGTANDYAVVWPKNRAPLIISVYTTKNEKEAKHEDKVIAEASRIAIDNLK",–,–,–,–,–,–,–,Km [27]: 40 µM; kcat [27]: 130 s⁻¹
